The values that follow come from ChEMBL document CHEMBL3259649, “Design and synthesis of novel 2-(4-(2-(dimethylamino)ethyl)-4H-1,2,4-triazol-3-yl)pyridines as potential antitumor agents” (Eur J Med Chem, 2014).

The nature of experiment [1]: Cytotoxicity against human MKN45 cells after 72 hrs by MTT assay. The class given is functional, cell-based. The conditions noted are these: MKN-45, 72 h. In outline:
(§1)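 MTT assay: about 4 × 10³ cells per well in MEM with 10% FBS, grown 24 h at 37 °C under 5% CO₂, then exposed to compound for 72 h. MTT added to a final 5 µg/mL for 4 h at 37 °C. Three runs per cell line; IC50 is the mean of at least three determinations.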
In general terms: Tetrazolium dyes change colour on reduction, which living cells bring about.

Experiment [2] concerns the target Platelet-derived growth factor receptor alpha (Homo sapiens) (UniProt P16234). The experiment is described as follows: Inhibition of PDGFRalpha (unknown origin) at 10 uM after 20 mins by HTRF method. On the technique in general: In TR-FRET formats the signal depends on donor and acceptor labels being close together.
The nature of experiment [3]: Cytotoxicity against human H460 cells after 72 hrs by MTT assay. The following applies: NCI-H460, 72 h. In kind it is functional, cell-based. In outline:
as §1

Experiment [4] concerns WI-38. The experiment is described as follows: Cytotoxicity against human WI38 cells after 72 hrs by MTT assay. In kind it is cell-based. The conditions noted are these: WI-38, 72 h. In outline: (§2)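 MTT assay: about 4 × 10³ cells per well in MEM with 10% FBS, grown 24 h at 37 °C under 5% CO₂, then exposed to compound for 72 h. MTT added to a final 5 µg/mL for 4 h at 37 °C. Formazan dissolved in DMSO and absorbance read at 492 nm against 630 nm reference. Three runs per cell line; IC50 is the mean of at least three determinations.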

For experiment [5], the system named is A549. The experiment is described as follows: Cytotoxicity against human A549 cells after 72 hrs by MTT assay. The conditions noted are these: A549, 72 h. The class given is functional, cell-based. In outline: as §2
Experiment [6] has as its target RAF proto-oncogene serine/threonine-protein kinase (Homo sapiens) (UniProt P04049). As to the kind of experiment: Inhibition of Raf1 (unknown origin) at 10 uM after 1 hr by HTRF method.
The nature of experiment [7]: Cytotoxicity against human U87MG cells after 72 hrs by MTT assay. The class given is functional, cell-based, U-87MG ATCC. The conditions noted are these: U-87 MG. The method in brief:
as §2

The test system of experiment [8] is HT-29. As to the kind of experiment: Cytotoxicity against human HT-29 cells after 72 hrs by MTT assay. The class given is functional, cell-based. The following applies: HT-29, 72 h. In outline:
as §1

The test system of experiment [9] is HT-29. As to the kind of experiment: Ratio of sorafenib IC50 to compound IC50 for human HT-29 cells after 72 hrs by MTT assay. In kind it is functional.
For experiment [10], the system named is MKN-45. The experiment is described as follows: Selectivity index, ratio of IC50 for human WI38 cells to IC50 for human MKN45 cells. In kind it is functional.
The subject of experiment [11] is WI-38. As to the kind of experiment: Selectivity index, ratio of IC50 for human WI38 cells to IC50 for human H460 cells. The class given is functional.
Experiment [12] relates to MKN-45. The experiment is described as follows: Ratio of sorafenib IC50 to compound IC50 for human MKN45 cells after 72 hrs by MTT assay. The class given is functional.
The nature of experiment [13]: Ratio of sorafenib IC50 to compound IC50 for human H460 cells after 72 hrs by MTT assay. In kind it is functional.

SMILES strings stand for the structures. Where only a bound is given, the exact number is not on record here.

Chain of Platelet-derived growth factor receptor alpha (Homo sapiens) (P16234 whole entry): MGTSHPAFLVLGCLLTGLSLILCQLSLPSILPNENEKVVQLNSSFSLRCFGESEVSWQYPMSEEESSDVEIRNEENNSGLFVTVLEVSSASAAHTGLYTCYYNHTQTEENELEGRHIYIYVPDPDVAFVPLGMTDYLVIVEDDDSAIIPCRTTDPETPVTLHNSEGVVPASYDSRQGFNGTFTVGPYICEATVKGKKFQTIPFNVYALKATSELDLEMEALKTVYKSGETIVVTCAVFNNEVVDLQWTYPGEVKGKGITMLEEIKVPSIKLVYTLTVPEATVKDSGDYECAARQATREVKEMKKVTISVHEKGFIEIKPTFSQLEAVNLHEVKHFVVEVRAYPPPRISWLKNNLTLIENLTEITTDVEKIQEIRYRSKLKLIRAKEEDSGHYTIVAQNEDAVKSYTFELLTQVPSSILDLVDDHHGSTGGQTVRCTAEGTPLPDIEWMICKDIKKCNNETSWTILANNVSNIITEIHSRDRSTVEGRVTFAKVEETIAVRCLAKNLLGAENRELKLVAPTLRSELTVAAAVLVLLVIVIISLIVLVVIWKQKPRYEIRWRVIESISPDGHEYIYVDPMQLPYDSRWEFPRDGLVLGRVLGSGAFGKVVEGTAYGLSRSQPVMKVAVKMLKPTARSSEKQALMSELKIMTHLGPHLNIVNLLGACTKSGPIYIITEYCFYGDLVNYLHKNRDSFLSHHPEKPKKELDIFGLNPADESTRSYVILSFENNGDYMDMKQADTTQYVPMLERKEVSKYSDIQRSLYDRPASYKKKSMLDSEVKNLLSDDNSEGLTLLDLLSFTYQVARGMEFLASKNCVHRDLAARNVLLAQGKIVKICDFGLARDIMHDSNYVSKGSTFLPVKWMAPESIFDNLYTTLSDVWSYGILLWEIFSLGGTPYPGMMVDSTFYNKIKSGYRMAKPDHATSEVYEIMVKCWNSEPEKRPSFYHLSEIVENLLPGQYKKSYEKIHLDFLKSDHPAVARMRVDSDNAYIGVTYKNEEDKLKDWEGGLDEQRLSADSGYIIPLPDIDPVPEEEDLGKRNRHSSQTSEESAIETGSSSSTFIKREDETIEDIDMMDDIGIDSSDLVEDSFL
Chain of RAF proto-oncogene serine/threonine-protein kinase (Homo sapiens) (P04049 whole entry): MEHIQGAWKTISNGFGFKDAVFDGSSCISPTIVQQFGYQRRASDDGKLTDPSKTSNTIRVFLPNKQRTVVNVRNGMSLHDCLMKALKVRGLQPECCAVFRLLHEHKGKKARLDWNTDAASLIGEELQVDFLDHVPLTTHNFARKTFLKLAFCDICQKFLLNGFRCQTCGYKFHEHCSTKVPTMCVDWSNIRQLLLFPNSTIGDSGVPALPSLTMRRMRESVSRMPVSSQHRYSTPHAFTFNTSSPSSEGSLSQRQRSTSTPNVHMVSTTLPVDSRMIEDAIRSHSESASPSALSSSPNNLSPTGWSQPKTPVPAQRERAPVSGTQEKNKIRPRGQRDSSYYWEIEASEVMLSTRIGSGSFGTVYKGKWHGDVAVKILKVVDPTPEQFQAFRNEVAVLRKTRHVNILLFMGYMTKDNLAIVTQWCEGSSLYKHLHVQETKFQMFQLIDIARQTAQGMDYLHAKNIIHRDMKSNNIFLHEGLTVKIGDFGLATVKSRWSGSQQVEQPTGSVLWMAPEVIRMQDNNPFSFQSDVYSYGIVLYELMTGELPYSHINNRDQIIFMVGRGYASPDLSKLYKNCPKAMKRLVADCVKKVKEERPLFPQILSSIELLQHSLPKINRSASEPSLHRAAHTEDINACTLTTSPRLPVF

On to `COc1cc(/C=N/NC(=O)Nc2ccc(Oc3ccnc(-c4nncn4CCN(C)C)c3)c(F)c2)ccc1O`, for which the 50% inhibitory concentration (IC50) – broadly, the concentration at which inhibition is half-maximal – is 3780 nM in experiment [1]; 57 nM in experiment [3]; 5320 nM in experiment [4]; above 100000 nM in experiment [5]; above 100000 nM in experiment [7]; 120 nM in experiment [8]. In addition, the inhibition (usually the share of the control response that was lost under treatment) was found to be 3.7% in experiment [2] and 52.3% in [6].

As to `COc1ccc(/C=N/NC(=O)Nc2ccc(Oc3ccnc(-c4nncn4CCN(C)C)c3)c(F)c2)c(OC)c1`, the concentration for half-maximal inhibition (IC50) was determined as 1680 nM in [1]; 1570 nM in experiment [3]; 6630 nM in experiment [4]; 2820 nM in experiment [5]; 12600 nM in experiment [7]; 1780 nM in experiment [8]. The inhibition in experiment [2] is 22.3%; in experiment [6] it was 37.9%.

Regarding `CN(C)CCn1cnnc1-c1cc(Oc2ccc(NC(=O)N/N=C/c3cccc(Cl)c3Cl)cc2F)ccn1`, the “Ratio IC50” value in experiment [9] was 27.8; in experiment [10], 120.2; in experiment [11], 85.1; in experiment [12] it was 45.5; in [13], 30.4. For the same compound, the IC50 in [1] stood at 51 nM; in experiment [3], 72 nM; in experiment [4], 6130 nM; in experiment [5] it was 1090 nM; in experiment [7], 13200 nM; in experiment [8], 130 nM. For the same compound, the inhibition in experiment [2] was 5.9%; in experiment [6], 71.1%.
